# “And” between values parts separate entries of the source, which are not always exact repeats. Identical values can stand only once. “Also recorded” adds a separate entry of the source.
# How the values were obtained:
# PARP and caspase-3 = experiment: Pharmacodynamic Western blotting of PARP and caspase-3 cleavage in RS4; format: in vivo, SCID mice; conditions: single intravenous dose, 5 mg/kg
# Procedure, shortened: (§1)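 SCID mice bearing RS4;11 xenografts were given one 5 mg/kg IV dose of the test compound and killed at 1, 3, 6 or 24 h; vehicle-treated mice were killed at 6 h. Two mice were used per time point, with one or two tumours each. Lysates were run on 4–20% gels and immunoblotted on PVDF for BRD2–4, c-Myc, PARP and caspase-3. Actin was the loading control, with ECL detection.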
# [1] = test system: BRD2, BRD3, and BRD4 proteins; experiment: Western blotting of BET protein levels in RS4; format: cell-based, human
# c-Myc [2] = experiment: Pharmacodynamic Western blotting of c-Myc in RS4; format: in vivo, SCID mice; conditions: single intravenous dose, 5 mg/kg
# Procedure, shortened: as §1
# [3] = Animal weight and signs of toxicity in RS4; format: in vivo; conditions: mice bearing RS4;11 xenografts, 5 mg/kg intravenously, three times a week for 3 weeks
# Procedure, shortened: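 Subcutaneous dorsal xenografts in SCID mice: 5 × 10⁶ RS4;11 cells in 50% Matrigel, one tumor per mouse. Mice randomised to treatment or vehicle groups at ~100 mm³. Dosing was intravenous every other day. Toxicity signs checked daily. Body weight recorded 2–3 times per week during treatment and at least weekly afterwards.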
# MOLM-13 cell line [4] = experiment: Cell cycle arrest by flow cytometry; format: cell-based, human; conditions: MOLM-13, 24 h
# Procedure, shortened: (§2)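 Cell cycle was read by propidium iodide staining and flow cytometry after 24 h exposure to the test compound at the indicated concentrations. RS4;11 or MOLM-13 cells were cultured in RPMI 1640 with 10% FBS and 1% penicillin–streptomycin at 37 °C, 5% CO₂, and used within three months of thawing.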
# RS4;11 cell line [5] = experiment: Cell cycle arrest by flow cytometry; format: cell-based, human; conditions: RS4;11, 24 h
# Procedure, shortened: as §2
# BRD3 = BRD3 (Homo sapiens, UniProt Q15059); experiment: Western blotting of BRD3 protein level in RS4; format: cell-based; conditions: RS4;11 cells, Western blot
# BRD3, sequence (Q15059 whole entry): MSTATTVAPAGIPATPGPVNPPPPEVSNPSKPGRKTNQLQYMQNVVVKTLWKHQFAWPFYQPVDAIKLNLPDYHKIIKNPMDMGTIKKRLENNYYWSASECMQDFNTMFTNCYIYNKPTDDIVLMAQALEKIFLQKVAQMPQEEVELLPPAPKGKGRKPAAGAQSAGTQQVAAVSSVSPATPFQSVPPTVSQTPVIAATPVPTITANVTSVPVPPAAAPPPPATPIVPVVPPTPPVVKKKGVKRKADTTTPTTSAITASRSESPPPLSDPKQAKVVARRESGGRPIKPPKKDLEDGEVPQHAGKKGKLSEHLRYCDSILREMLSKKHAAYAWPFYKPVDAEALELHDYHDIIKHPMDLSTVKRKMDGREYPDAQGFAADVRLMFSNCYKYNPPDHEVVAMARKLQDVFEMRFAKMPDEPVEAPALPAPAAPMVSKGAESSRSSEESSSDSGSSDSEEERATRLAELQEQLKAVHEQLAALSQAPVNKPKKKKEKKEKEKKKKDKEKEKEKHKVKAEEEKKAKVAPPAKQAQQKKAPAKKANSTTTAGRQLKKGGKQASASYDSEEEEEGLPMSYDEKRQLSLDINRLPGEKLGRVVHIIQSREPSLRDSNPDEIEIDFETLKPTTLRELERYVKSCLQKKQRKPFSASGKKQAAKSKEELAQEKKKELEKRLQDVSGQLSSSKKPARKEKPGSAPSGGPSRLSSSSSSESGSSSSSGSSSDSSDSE
# Procedure, shortened: (§3)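 RS4;11 cells (2 × 10⁶/well) were treated with the test compound at the indicated concentrations for 3 h or 24 h. Cells were lysed in RIPA buffer with protease inhibitors. Lysate (20 μg per lane) was separated by SDS–PAGE, blotted onto PVDF, and probed with BRD2, BRD3 and BRD4 antibodies, with GAPDH as the loading control.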
# BRD4 = BRD4 (Homo sapiens, UniProt O60885); experiment: Western blotting of BRD4 protein level in RS4; format: cell-based; conditions: RS4;11 cells
# Procedure, shortened: as §3
# c-Myc [6] = experiment: Western blotting of c-Myc level in RS4; format: cell-based, human; conditions: for Concentration effectively down-regulating the level of c-Myc: RS4;11 cells, 24 h treatment, Western blot
# Procedure, shortened: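 RS4;11 cells (2 × 10⁶/well) were exposed for 24 h to the test compound at the indicated concentrations. Cells were lysed in RIPA buffer with protease inhibitors. Lysate (20 μg per lane) was separated by SDS–PAGE, transferred to PVDF, and immunoblotted for c-Myc, with GAPDH as the loading control.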
# [7] = Drug concentration in plasma; format: in vivo, SCID mice
# Procedure, shortened: (§4)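 Female SCID C.B-17 mice bearing RS4;11 tumours received a single 5 mg/kg IV dose in 20% PEG 400, 6% Cremophor EL and 74% PBS. Mice were killed at 1, 3, 6 and 24 h (two mice per time point, three tumours per time point). Plasma came from blood spun at 15 000 rpm for 10 min; tumours were frozen and ground in liquid nitrogen. Samples were kept at −80 °C and assayed by LC–MS/MS on a C18 column.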
# [8] = In vitro metabolite identification in mouse liver microsomes; format: in vitro ADME; conditions: 10 μM, MLM with β-NADPH, 37 °C, 20 and 40 min
# Procedure, shortened: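 Incubation was quenched with a 3-fold volume of ice-cold acetonitrile, then centrifuged at 15 000 rpm for 10 min; supernatant stored at −80 °C. Negative controls omitted NADPH or used boiled microsomes. Metabolites were identified by tandem mass spectrometry, starting from the parent's product ion spectrum to establish fragmentation.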
# [9] = test system: triple-negative human breast cancer; conditions: in vitro and in vivo ref 32; cited from earlier work
# RS4;11 xenograft tumors = experiment: Antitumor efficacy in RS4; format: in vivo; conditions: mice, 5 mg/kg intravenously
# Procedure, shortened: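 Human RS4;11 leukaemia cells (5 × 10⁶, in 50% Matrigel) were injected subcutaneously on the dorsal side of SCID mice, one tumour per mouse. At ∼100 mm³, mice were randomised to treatment or vehicle groups. The test compound was given at 5 mg/kg IV every other day, three times a week, for 3 weeks. Tumours were measured by calipers 2–3 times weekly (V = LW²/2). Body weight and toxicity signs were monitored.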
# [10] = Drug concentration in RS4; format: in vivo, SCID mice
# Procedure, shortened: as §4
# RS4;11 cell line [11] = experiment: Apoptosis induction by flow cytometry; format: cell-based, human; conditions: RS4;11, 24 h treatment
# Procedure, shortened: (§5)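 RS4;11 or MOLM-13 cells were grown in RPMI 1640 with 10% FBS and 1% penicillin–streptomycin at 37 °C, 5% CO₂, and used within three months of thawing. Cells were treated with the test compound at the indicated concentrations for 24 h. They were then stained with annexin V and propidium iodide and analysed by flow cytometry.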
# MOLM-13 cell line [12] = experiment: Apoptosis induction by flow cytometry; format: cell-based, human; conditions: MOLM-13, 24 h treatment
# Procedure, shortened: as §5
# BRD2 = BRD2 (Homo sapiens, UniProt P25440); experiment: Western blotting of BRD2 protein level in RS4; format: cell-based; conditions: RS4;11 cells, Western blot
# BRD2, sequence (P25440 whole entry): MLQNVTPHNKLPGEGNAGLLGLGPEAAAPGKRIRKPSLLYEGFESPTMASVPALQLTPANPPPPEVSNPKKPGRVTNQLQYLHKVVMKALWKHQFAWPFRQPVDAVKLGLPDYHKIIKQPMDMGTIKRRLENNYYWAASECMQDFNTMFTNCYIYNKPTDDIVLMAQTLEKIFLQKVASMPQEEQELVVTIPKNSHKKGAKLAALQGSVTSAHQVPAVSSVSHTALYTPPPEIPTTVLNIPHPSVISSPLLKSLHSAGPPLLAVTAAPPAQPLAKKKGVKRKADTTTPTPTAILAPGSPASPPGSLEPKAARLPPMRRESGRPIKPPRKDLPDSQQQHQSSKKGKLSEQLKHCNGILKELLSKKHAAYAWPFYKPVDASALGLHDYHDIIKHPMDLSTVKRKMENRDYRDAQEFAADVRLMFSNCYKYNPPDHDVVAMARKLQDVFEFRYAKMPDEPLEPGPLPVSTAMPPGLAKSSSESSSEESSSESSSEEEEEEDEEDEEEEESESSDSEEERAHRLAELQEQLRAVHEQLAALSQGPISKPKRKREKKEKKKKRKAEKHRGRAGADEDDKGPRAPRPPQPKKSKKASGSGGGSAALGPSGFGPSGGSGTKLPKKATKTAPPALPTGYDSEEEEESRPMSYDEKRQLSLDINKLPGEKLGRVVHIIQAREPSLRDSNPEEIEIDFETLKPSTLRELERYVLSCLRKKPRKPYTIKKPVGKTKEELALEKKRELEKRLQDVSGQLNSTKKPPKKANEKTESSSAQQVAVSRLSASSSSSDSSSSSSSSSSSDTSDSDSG
# Procedure, shortened: as §3
# [13] = test system: BRD2, BRD3, and BRD4 proteins; experiment: Pharmacodynamic Western blotting of BET proteins in RS4; format: in vivo, SCID mice; conditions: single intravenous dose, 5 mg/kg
# Procedure, shortened: as §1
# [14] = test system: RS4;11 acute leukemia cell line; experiment: Cell growth inhibition; format: cell-based, human; conditions: comparator 23
# [15] = test system: MOLM-13 acute leukemia cell line; experiment: Cell growth inhibition; format: cell-based, human; conditions: MOLM13; comparator 23
# acute leukemia model = acute leukemia model in mice ref 23; cited from earlier work
# BRD2, BRD3, and BRD4 = experiment: FP-based competitive binding assays, BET proteins overall; conditions: binding to BRD2, BRD3, BRD4; comparator 1 or 2
# [16] = RS4;11 cells, 3 h treatment, Western blot
# [17] = 1 h after single 5 mg/kg intravenous dose
# [18] = 3 h after single 5 mg/kg intravenous dose
# [19] = 6 h after single 5 mg/kg intravenous dose
smiles,measurement,setting,value
"CCn1nc(C2CC2)cc1Nc1nc(C(=O)NCCCCCc2cccc3c2CN(C2CCC(=O)NC2=O)C3=O)nc2[nH]c3cc(-c4c(C)noc4C)c(OC)cc3c12 (stereo not shown) [Compound 23, 4-((3-Cyclopropyl-1-ethyl-1H-pyrazol-5-yl)amino)-7-(3,5-dimethylisoxazol-4-yl)-N-(5-(2-(2,6-dioxopiperidin-3-yl)-1-oxoisoindolin-4-yl)pentyl)-6-methoxy-9H-pyrimido[4,5-b]indole-2-carboxamide]",Onset of cleavage of PARP and caspase-3 in tumor tissue,PARP and caspase-3,3 h
same,Time of peak cleavage of PARP and caspase-3 in tumor tissue,PARP and caspase-3,6 h
same,"Lowest concentrations effective in decreasing the level of BRD2, BRD3, and BRD4 proteins",[1]; [16],0.1 to 0.3 nM
same,"Concentrations inducing degradation of BRD2, BRD3, and BRD4 proteins",[1]; RS4;11 leukemia cells,30 to 100 pM
same,Duration of c-Myc down-regulation in tumor tissue,c-Myc [2],at least 6 h
same,Animal weight loss or signs of toxicity,[3],no animal weight loss or other signs of toxicity; also recorded: minimal body weight change; also recorded: no signs of toxicity
same,Concentration effective in inducing cell cycle arrest,MOLM-13 cell line [4],1 to 3 nM
same,Concentration effective in inducing cell cycle arrest,RS4;11 cell line [5],0.3 nM
same,Lowest concentration effective in decreasing the level of BRD3 protein,BRD3; 3 h treatment,0.1 nM
same,Lowest concentration effectively reducing the level of BRD3 protein,BRD3; 24 h treatment,0.1 nM
same,Lowest concentration effective in decreasing the level of BRD4 protein,"BRD4; 3 h treatment, Western blot",0.3 nM
same,Lowest concentration degrading BRD4 protein,BRD4; 24 h treatment,30 pM
same,Lowest concentration effectively reducing the level of BRD4 protein,"BRD4; 24 h treatment, Western blot",0.03 nM
same,times more potent than 8 in down-regulation of c-Myc protein,"c-Myc [6]; RS4;11 cell line, comparator 8",> 1000 times
same,Concentration effectively down-regulating the level of c-Myc,c-Myc [6],0.1 nM
same,"concn in plasma, individual mice",[7]; [17],362 ng/mL
same,"concn in plasma, individual mice",[7]; [18],76.1 ng/mL
same,"concn in plasma, individual mice",[7]; [19],7.4 ng/mL
same,Major metabolite in mouse liver microsomes,[8],mono- or dihydroxylated product occurring in the alkyl chain in the linker
same,Activity against triple-negative human breast cancer,[9],very potent and efficacious
same,Antitumor activity against RS4;11 xenograft tumors,RS4;11 xenograft tumors,rapid tumor regression
same,"concn in tumor, individual tumor",[10]; [17],123 ng/g and 240.5 ng/g
same,"concn in tumor, individual tumor",[10]; [18],89 ng/g and 120.5 ng/g
same,"concn in tumor, individual tumor",[10]; [19],31.9 ng/g
same,Concentration inducing robust apoptosis,RS4;11 cell line [11],3 to 10 nM
same,Concentration inducing robust apoptosis,MOLM-13 cell line [12],3 to 10 nM
same,Lowest concentration effective in decreasing the level of BRD2 protein,BRD2; 3 h treatment,0.3 nM
same,Lowest concentration effectively reducing the level of BRD2 protein,BRD2; 24 h treatment,0.1 nM
same,"Duration of reduction of BRD2, BRD3, and BRD4 proteins in tumor tissue",[13],> 24 h
same,"Onset of reduction of BRD2, BRD3, and BRD4 proteins in tumor tissue",[13],1 h
"COc1cc2c(cc1-c1c(C)noc1C)[nH]c1nc(C(=O)NCCCCCc3cccc4c3CN(C3CCC(=O)NC3=O)C4=O)ncc12 (stereo not shown) [Compound 27, 7-(3,5-Dimethylisoxazol-4-yl)-N-(5-(2-(2,6-dioxopiperidin-3-yl)-1-oxoisoindolin-4-yl)pentyl)-6-methoxy-9H-pyrimido[4,5-b]indole-2-carboxamide]",times less potent than 23 in cell growth inhibition,[14],> 10 000 times
same,times less potent than 23 in cell growth inhibition,[15],> 400 times
"Cc1sc2c(c1C)C(c1ccc(Cl)cc1)=N[C@@H](CC(=O)NCCCCNC(=O)COc1cccc3c1C(=O)N(C1CCC(=O)NC1=O)C3=O)c1nnc(C)n1-2 (stereo partly shown) [Compound 4, dBET1, reference compound]","Effect on the level of BRD2, BRD3, and BRD4 proteins",[1]; [16],effectively decrease
same,Inhibition of tumor growth in vivo compared with 1,acute leukemia model,more effective
"CCn1nc(C2CC2)cc1Nc1nc(C(=O)NC)nc2[nH]c3cc(-c4c(C)noc4C)c(OC)cc3c12 [Compound 8, 4-((3-Cyclopropyl-1-ethyl-1H-pyrazol-5-yl)amino)-7-(3,5-dimethylisoxazol-4-yl)-6-methoxy-N-methyl-9H-pyrimido[4,5-b]indole-2-carboxamide]","Effect of pretreatment on degradation of BRD2, BRD3, and BRD4 induced by 23","[1]; RS4;11 cells, 2 h pretreatment, then 3 h treatment with 23 at 1 nM",effectively blocks
same,Effect on the level of BRD2–4 proteins,"[1]; RS4;11 cells, 3 h, at both 100 and 300 nM",fails to decrease
same,Effect on the level of BRD2–4 proteins,"[1]; RS4;11 cells, 24 h, all concentrations tested (30–1000 nM)",no effect
same,Concentration effective in inducing cell cycle arrest,MOLM-13 cell line [4],30 to 100 nM
same,Concentration effective in inducing cell cycle arrest,RS4;11 cell line [5],30 nM
same,Concentration effectively down-regulating the level of c-Myc,c-Myc [6],300 to 1000 nM
same,Concentration inducing robust apoptosis,RS4;11 cell line [11],> 300 nM
same,times more potent than 1 or 2 in binding,"BRD2, BRD3, and BRD4",> 10 times
same,Concentration inducing robust apoptosis,MOLM-13 cell line [12],> 300 nM

# Reference: article PMC5788414 (Journal of Medicinal Chemistry, 2017)
